Data set [1] has as its system Trypanosoma cruzi. Nature of the data set: Antitrypanosomal activity against Trypanosoma cruzi MHOM/Pe/2011/Arequipa;DTU 5 bloodstream trypomastigote infected in BALB/c mouse assessed as parasite-free adipose tissue in acute phase at 20 mg/kg/day, po administered for 5 consecutive days starting from day 8 post infection followed by cyclophosphamide induced immunosuppression on day 80 post infection measured after day 100 post infection by PCR method relative to control. Type of data set: functional. The method in brief: (§1)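 Female BALB/c mice (10–12 weeks, three per group) were infected i.p. with 5 × 10^5 Arequipa bloodstream trypomastigotes. Dosing was oral, 20 mg/kg/day for 5 days, as a suspension in 5% DMSO/0.5% HPMC. Cyclophosphamide 200 mg/kg i.p. was given at day 80 pi. At necropsy (day 100) tissues were tested by PCR on the splice leader region (primers TC/TC1, 300 bp). Scored as x/3 mice positive.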

For the next data set, the system named is Vero. Nature of the data set: Cytotoxicity against African green monkey Vero cells measured after 72 hrs by MTT assay. Type of data set: cell-based. The following applies: Chlorocebus sabaeus. The procedure, abridged:
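Log-phase Vero cells (0.8 × 10^4/well) in RPMI-1640 + 10% heat-inactivated FBS at 37 °C, 5% CO2 were exposed 72 h to serial dilutions (10.0–200.0 µM; stocks in DMSO). MTT was then added for 4 h and absorbance read. Quadruplicates, three experiments; IC50 by nonlinear regression.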
(In general: Tetrazolium assays rely on reduction of a dye to a coloured formazan, in cell work by metabolically active cells.)

Data set [2] can be described thus: Selectivity index, ratio of IC50 for African green monkey Vero cells to IC50 for Trypanosoma cruzi TINF/CH/1956/Tulahuen;DTU 6. Format: toxicity. The following applies: read-out: Selectivity Index. The procedure, abridged: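 SI = Vero IC50 / epimastigote IC50. Vero cells were grown in RPMI-1640 with 10% FBS, seeded at 0.8 × 10^4 cells/well, exposed to 10.0–200.0 µM for 72 h, then given MTT for 4 h. Epimastigotes were grown in MTL with 10% FBS at 28 °C, 5 × 10^5/mL, exposed to 6.3–50 µM for 48 h, then resazurin for 24 h (570/600 nm). IC50s came from nonlinear regression.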

For data set [3], the system named is Trypanosoma cruzi. Nature of the data set: Antitrypanosomal activity against Trypanosoma cruzi MHOM/Pe/2011/Arequipa;DTU 5 amastigote forms measured after 72 hrs by Giemsa staining based assay. Format: functional, organism-based. The following applies: MHOM/Pe/2011/Arequipa;DTU 5, 72 h. The method in brief:
(§2)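 Vero cells (1 × 10^4/well, on coverslips) left to adhere 24 h at 37 °C, 5% CO2, then infected with trypomastigotes at MOI 10:1 for 24 h. Free parasites were removed by three PBS washes. Compounds at 3.1, 6.25, 12.5, 25 and 50 µM were incubated 72 h, and amastigotes were counted after Giemsa staining. Triplicates, two separate experiments; IC50 by nonlinear regression.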

For data set [4], the system named is Trypanosoma cruzi. Nature of the data set: Antitrypanosomal activity against bloodstream trypomastigote stage of Trypanosoma cruzi MHOM/Pe/2011/Arequipa; DTU 5 isolated from parasite infected BALB/c Albino mouse cardiac cells after 24 hrs by Neubauer chamber based cell counting method. The following applies: DTU 5, 24 h. Type of data set: functional, organism-based. The method in brief:
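Bloodstream trypomastigotes were taken by cardiac puncture from infected BALB/c mice and diluted in RPMI + 10% heat-inactivated FBS. At 2 × 10^6/mL they were exposed to 3.1–50.0 µM (lower where needed) for 24 h at 37 °C, 5% CO2, and counted in a Neubauer chamber. Triplicates, at least three experiments; IC50 by nonlinear regression.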

Data set [5] has as its system Trypanosoma cruzi. The data set can be described thus: Antitrypanosomal activity against Trypanosoma cruzi IRHOD/CO/2008/SN3;DTU 1 amastigote forms measured after 72 hrs by Giemsa staining based assay. Format: functional, organism-based. The following applies: IRHOD/CO/2008/SN3;DTU 1, 72 h. The procedure, abridged: as §2
A short description of data set [6]: Selectivity index, ratio of IC50 for African green monkey Vero cells to IC50 for Trypanosoma cruzi MHOM/Pe/2011/Arequipa; DTU 5 trypomastigote forms. Format: toxicity. The following applies: read-out: Selectivity Index. The procedure, abridged:
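Bloodstream trypomastigotes were taken from BALB/c mice by cardiac puncture and diluted in RPMI with 10% FBS at 2 × 10^6/mL. They were incubated with 3.1–50.0 µM for 24 h at 37 °C in 5% CO2 and counted in a Neubauer chamber. Triplicate, at least three experiments; nonlinear regression.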

Data set [7] concerns Trypanosoma cruzi. The data set can be described thus: Antitrypanosomal activity against Trypanosoma cruzi MHOM/Pe/2011/Arequipa;DTU 5 bloodstream trypomastigote infected in BALB/c mouse assessed as parasite-free muscle in chronic phase at 20 mg/kg/day, po administered for 5 consecutive days starting from day 70 post infection followed by cyclophosphamide induced immunosuppression on day 80 post infection measured after day 100 post infection by PCR method relative to control. Type of data set: functional. The method in brief: as §1

Data set [8] relates to Trypanosoma cruzi. The data set can be described thus: Antitrypanosomal activity against Trypanosoma cruzi MHOM/Pe/2011/Arequipa;DTU 5 bloodstream trypomastigote infected in BALB/c mouse assessed as parasite-free spleen in chronic phase at 20 mg/kg/day, po administered for 5 consecutive days starting from day 70 post infection followed by cyclophosphamide induced immunosuppression on day 80 post infection measured after day 100 post infection by PCR method relative to control. Type of data set: functional. The procedure, abridged:
as §1

For data set [9], the system named is Trypanosoma cruzi. Nature of the data set: Antitrypanosomal activity against Trypanosoma cruzi MHOM/Pe/2011/Arequipa;DTU 5 bloodstream trypomastigotes infected in BALB/c mouse assessed as parasite-free stomach in chronic phase at 20 mg/kg/day, po administered for 5 consecutive days starting from day 70 post infection followed by cyclophosphamide induced immunosuppression on day 80 post infection measured after day 100 post infection by PCR method relative to control. Type of data set: functional. The procedure, abridged: as §1

Data set [10] is described as follows: Toxicity in BALB/c mouse infected with Trypanosoma cruzi MHOM/Pe/2011/Arequipa;DTU 5 bloodstream trypomastigote assessed as decrease in serum urea level in acute phase at 20 mg/kg/day, po administered for 5 consecutive days starting from day 8 post infection and measured at day 14 post infection by biochemical analysis relative to control. Type of data set: organism-based. On the set-up: scale not given: the % may be the effect or the level left. The following applies: in vivo. The method in brief:
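Female BALB/c mice (10–12 weeks, 14–20 g; groups of three) were infected i.p. with 5 × 10^5 Arequipa bloodstream trypomastigotes. Dosing was oral at 20 mg/kg/day for 5 days, from day 8 pi (acute) or day 70 pi (chronic), as a 2 mg/ml suspension in 5% DMSO/0.5% HPMC; controls received vehicle. Cyclophosphamide 200 mg/kg i.p. was given at day 80 pi. Serum was collected 2 days post-treatment and at necropsy by cardiac puncture and compared with infected untreated controls.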

In data set [11] the test system is Trypanosoma cruzi. Nature of the data set: Antitrypanosomal activity against Trypanosoma cruzi MHOM/Pe/2011/Arequipa;DTU 5 bloodstream trypomastigotes infected in BALB/c mouse assessed as reduction in serum Ig-G level in acute phase at 20 mg/kg/day, po administered for 5 consecutive days starting from day 8 post infection followed by cyclophosphamide induced immunosuppression on day 80 post infection and measured at day 100 post infection by ELISA. Format: functional, organism-based. The method in brief:
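Sera came from infected BALB/c mice (three per group) dosed orally at 20 mg/kg/day for 5 days. Sampling points: 2 days after treatment, the day before immunosuppression (acute only) and necropsy day. Anti-T. cruzi IgG was measured by indirect ELISA using parasite Fe-SOD as antigen, read as OD at 492 nm.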
A general note: ELISA stands for enzyme-linked immunosorbent assay.

For data set [12], the system named is Trypanosoma cruzi. The data set can be described thus: Antitrypanosomal activity against Trypanosoma cruzi MHOM/Pe/2011/Arequipa;DTU 5 epimastigote assessed as effect on D-lactate excretion at IC50 after 72 hrs by H NMR method relative to control. Format: functional, organism-based. The method in brief: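 Cells were spun at 800 × g for 10 min and culture supernatants analysed by 1H NMR. Catabolite peaks were expressed as % variation versus untreated parasites.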

SMILES strings stand for the structures. Calls of active or inactive are those of the source. The rule behind the calls is not given here.

As a reminder, the IC50 is the concentration that inhibits the measured activity by half. For `O=C(CCN1CCN(c2ccc(C(F)(F)F)cc2)CC1)c1ccc(O)cc1`, the Activity with Trypanosoma cruzi [1] is 13%; in the data set with Trypanosoma cruzi [7] it was 50%; with Trypanosoma cruzi [8] it was 50%; with Trypanosoma cruzi [9], 50%; in data set [10], “<= 10%”. Also, the IC50 was found to be 107 µM with Vero, 6.2 µM in the data set with Trypanosoma cruzi [3], 0.9 µM in the data set on Trypanosoma cruzi [4] and 6.6 µM with Trypanosoma cruzi [5]. Also, the selectivity ratio in data set [2] stood at 7.2; in [6], 123. Further, the outcome with Trypanosoma cruzi [11] and in the data set with Trypanosoma cruzi [12] was Active.

With `O=C(CCN1CCN(c2ccc(Cl)cc2)CC1)c1ccc(O)cc1`, the Activity with Trypanosoma cruzi [1] is given as 50%; with Trypanosoma cruzi [7] it was 63%; in the data set with Trypanosoma cruzi [8], 63%; in the data set on Trypanosoma cruzi [9], 63%; in data set [10], “<= 10%”. For the same molecule, the IC50 in the data set on Vero was 104 µM; with Trypanosoma cruzi [3], 5.1 µM; in the data set on Trypanosoma cruzi [4], 0.7 µM; in the data set with Trypanosoma cruzi [5], 4.5 µM. For the same molecule, the selectivity ratio turned out to be 9.8 in [2] and 141 in data set [6]. The result in the data set on Trypanosoma cruzi [11] and with Trypanosoma cruzi [12] was Active.

Regarding `O=C(Cn1ccnc1[N+](=O)[O-])NCc1ccccc1` [BENZNIDAZOLE], the Activity in the data set with Trypanosoma cruzi [1] was 25%; in the data set with Trypanosoma cruzi [7] it was 38%; in the data set with Trypanosoma cruzi [8], 38%; with Trypanosoma cruzi [9], 38%; in [10], “<= 30%”. Moreover, the IC50 with Vero is more than 200 µM; in the data set on Trypanosoma cruzi [3] it was 3 µM; in the data set with Trypanosoma cruzi [4], 6.2 µM; with Trypanosoma cruzi [5] it was 4.4 µM. In addition, the selectivity ratio was more than 7.9 in [2] and more than 32.5 in [6]. The outcome with Trypanosoma cruzi [11] and with Trypanosoma cruzi [12] was Active.

The record behind these values is ChEMBL document CHEMBL4402517, “Rational modification of Mannich base-type derivatives as novel antichagasic compounds: Synthesis, in vitro and in vivo evaluation” (Bioorg Med Chem, 2019).
